From ChEMBL document CHEMBL2417469, “Synthesis of novel analogs of 2-pyrazoline obtained from [(7-chloroquinolin-4-yl)amino]chalcones and hydrazine as potential antitumor and antimalarial agents” (Eur J Med Chem, 2013)

Key:
Type in all cases: functional
IGROV-1 = assay: Cytotoxicity against human IGROV1 cells after 48 hrs by SRB assay; details: IGROV-1, 48 h
Procedure, shortened: (§1)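 NCI 60-cell-line screen. Cells preincubated 24 h at 37 °C, 5% CO2; time-zero plates TCA-fixed. Compounds dissolved in DMSO and tested at five concentrations (100, 10, 1.0, 0.1, 0.01 µM) for 48 h continuous exposure. Adherent cells fixed with cold TCA (10% final), then SRB stained; absorbance at 515 nm. GI50, TGI and LC50 calculated from growth relative to time-zero and untreated controls.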

BT-549 = assay: Cytotoxicity against human BT549 cells after 48 hrs by SRB assay; details: BT-549, 48 h; procedure, shortened: as §1
A498 = assay: Cytotoxicity against human A498 cells after 48 hrs by SRB assay; details: A498, 48 h; procedure, shortened: as §1
UO-31 = assay: Cytotoxicity against human UO31 cells after 48 hrs by SRB assay; details: UO-31, 48 h
Procedure, shortened: (§2)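 NCI 60-cell screen. Cells grew 24 h (37 °C, 5% CO2) before compound was added. Compounds were in DMSO and diluted in medium with gentamicin, then tested at five levels (100, 10, 1.0, 0.1, 0.01 µM) with 48 h continuous exposure. Adherent cells were fixed with TCA (10% final) and stained with 0.4% SRB, absorbance read at 515 nm. A time-zero plate was included. LC50 is the concentration giving 50% loss of protein relative to time zero.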

OVCAR-4 = assay: Cytotoxicity against human OVCAR4 cells after 48 hrs by SRB assay; details: OVCAR-4, 48 h; procedure, shortened: as §1
SW-620 = assay: Cytotoxicity against human SW620 cells after 48 hrs by SRB assay; details: SW-620, 48 h; procedure, shortened: as §2
SK-OV-3 = assay: Cytotoxicity against human SKOV3 cells after 48 hrs by SRB assay; details: SK-OV-3, 48 h; procedure, shortened: as §1
HCT-15 = assay: Cytotoxicity against human HCT15 cells after 48 hrs by SRB assay; details: HCT-15, 48 h; procedure, shortened: as §1
LOX IMVI = assay: Cytotoxicity against human LOXIMVI cells after 48 hrs by SRB assay; procedure, shortened: as §1
786-0 = assay: Cytotoxicity against human 786-0 cells after 48 hrs by SRB assay; details: 786-0, 48 h; procedure, shortened: as §1
NCI-H522 = assay: Cytotoxicity against human NCI-H522 cells after 48 hrs by SRB assay; details: NCI-H522, 48 h; procedure, shortened: as §1
A549 = assay: Cytotoxicity against human A549/ATCC cells after 48 hrs by SRB assay; details: A549, 48 h; procedure, shortened: as §1
SR = assay: Cytotoxicity against human SR cells after 48 hrs by SRB assay; procedure, shortened: as §2
UACC-257 = assay: Cytotoxicity against human UACC257 cells after 48 hrs by SRB assay; details: UACC-257, 48 h; procedure, shortened: as §2
M14 = assay: Cytotoxicity against human M14 cells after 48 hrs by SRB assay; details: M14, 48 h; procedure, shortened: as §1
HT-29 = assay: Cytotoxicity against human HT-29 cells after 48 hrs by SRB assay; details: HT-29, 48 h; procedure, shortened: as §1
DU-145 = assay: Cytotoxicity against human DU145 cells after 48 hrs by SRB assay; details: DU-145, 48 h; procedure, shortened: as §1
RXF 393 = assay: Cytotoxicity against human RXF393 cells after 48 hrs by SRB assay; details: RXF 393, 48 h; procedure, shortened: as §1
SF-295 = assay: Cytotoxicity against human SF295 cells after 48 hrs by SRB assay; details: SF-295, 48 h; procedure, shortened: as §1
NCI/ADR-RES = assay: Cytotoxicity against human NCI/ADR-RES cells after 48 hrs by SRB assay; procedure, shortened: as §1
MOLT-4 = assay: Cytotoxicity against human MOLT4 cells after 48 hrs by SRB assay; details: MOLT-4, 48 h; procedure, shortened: as §1
SNB-75 = assay: Cytotoxicity against human SNB75 cells after 48 hrs by SRB assay; details: SNB-75, 48 h; procedure, shortened: as §2
Hs-578T = assay: Cytotoxicity against human Hs578T cells after 48 hrs by SRB assay; procedure, shortened: as §1
SF-539 = assay: Cytotoxicity against human SF539 cells after 48 hrs by SRB assay; details: SF-539, 48 h; procedure, shortened: as §1
NCI-H23 = assay: Cytotoxicity against human NCI-H23 cells after 48 hrs by SRB assay; details: NCI-H23, 48 h; procedure, shortened: as §1
CAKI-1 = assay: Cytotoxicity against human Caki1 cells after 48 hrs by SRB assay; details: CAKI-1, 48 h; procedure, shortened: as §1
CCRF-CEM = assay: Cytotoxicity against human CCRF-CEM cells after 48 hrs by SRB assay; procedure, shortened: as §1
MDA-MB-468 = assay: Cytotoxicity against human MDA-MB-468 cells after 48 hrs by SRB assay; details: MDA-MB-468, 48 h; procedure, shortened: as §1
UACC-62 = assay: Cytotoxicity against human UACC62 cells after 48 hrs by SRB assay; details: UACC-62, 48 h; procedure, shortened: as §2
KM12 = assay: Cytotoxicity against human KM12 cells after 48 hrs by SRB assay; details: KM12, 48 h; procedure, shortened: as §1
HL-60(TB) = assay: Cytotoxicity against human HL-60(TB) cells after 48 hrs by SRB assay; details: HL-60, 48 h; procedure, shortened: as §1
COLO 205 = assay: Cytotoxicity against human COLO205 cells after 48 hrs by SRB assay; details: COLO 205, 48 h; procedure, shortened: as §1
U-251 = assay: Cytotoxicity against human U251 cells after 48 hrs by SRB assay; details: U-251, 48 h; procedure, shortened: as §2
Malme-3M = assay: Cytotoxicity against human MALME-3M cells after 48 hrs by SRB assay; procedure, shortened: as §1
MDA-MB-231 = assay: Cytotoxicity against human MDA-MB-231 cells after 48 hrs by SRB assay; details: MDA-MB-231, 48 h; procedure, shortened: as §1
[1] = read-out: LC50 (the source's name)

## O=CN1N=C(c2cccc(Nc3ccnc4cc(Cl)ccc34)c2)CC1c1ccc(Cl)cc1 (centres undefined)
IGROV-1
  GI50: 760 nM
  LC50 (concentration killing 50% of cells relative to time zero): > 100000 nM
BT-549
  GI50: 1360 nM
  LC50 (50% net cell kill vs time zero): > 100000 nM
A498
  GI50: 830 nM
A498; [1]
  CC50: > 100000 nM
UO-31
  GI50: 880 nM
  LC50: > 100000 nM
OVCAR-4
  GI50: 4130 nM
  LC50: > 100000 nM
SW-620
  GI50: 560 nM
  LC50: > 100000 nM
SK-OV-3
  GI50: 3480 nM
  LC50 (concentration killing 50% of cells): > 100000 nM
HCT-15
  GI50: 900 nM
  LC50 (concentration killing 50% of cells relative to time zero): > 100000 nM
LOX IMVI
  GI50: 1560 nM
  LC50: 50400 nM
786-0
  GI50: 4730 nM
  LC50: > 100000 nM
NCI-H522
  GI50: 800 nM
NCI-H522; [1]
  CC50: > 100000 nM
A549
  GI50: 940 nM
A549; [1]
  CC50: > 100000 nM
SR
  GI50: 370 nM
  LC50: > 100000 nM
UACC-257
  LC50: > 100000 nM
M14
  GI50: 1040 nM
M14; [1]
  CC50: > 100000 nM
HT-29
  GI50: 480 nM
  LC50: > 100000 nM
DU-145
  GI50: 4170 nM
  LC50 (concentration killing 50% of cells): > 100000 nM
RXF 393
  GI50: 3080 nM
  LC50 (concentration killing 50% of cells): > 100000 nM
SF-295
  GI50: 1060 nM
  LC50: > 100000 nM
NCI/ADR-RES
  GI50: 760 nM
NCI/ADR-RES; [1]
  CC50: > 100000 nM
MOLT-4
  GI50: 1920 nM
  LC50: > 100000 nM
SNB-75
  GI50: 1580 nM
  LC50 (50% net cell kill): > 100000 nM
Hs-578T
  GI50: 1970 nM
  LC50 (50% net cell kill): > 100000 nM
SF-539
  GI50: 3780 nM
SF-539; [1]
  CC50: > 100000 nM
NCI-H23
  GI50: 2480 nM
NCI-H23; [1]
  CC50: > 100000 nM
CAKI-1
  GI50: 950 nM
  LC50: > 100000 nM
CCRF-CEM
  GI50: 2340 nM
  LC50 (concentration killing 50% of cells relative to time zero): > 100000 nM
MDA-MB-468
  GI50: 420 nM
  LC50: > 100000 nM
UACC-62
  GI50: 1630 nM
UACC-62; [1]
  CC50: > 100000 nM
KM12
  GI50: 590 nM
  LC50 (concentration killing 50% of cells): > 100000 nM
HL-60(TB)
  GI50: 1100 nM
HL-60(TB); [1]
  CC50: 40200 nM
COLO 205
  GI50: 1390 nM
  LC50: > 100000 nM
U-251
  GI50: 1290 nM
U-251; [1]
  CC50: > 100000 nM
Malme-3M
  GI50: 1630 nM
  LC50: > 100000 nM
MDA-MB-231
  GI50: 2120 nM
  LC50 (concentration killing 50% of cells present at time zero): > 100000 nM
